# Yeast life ext: extends the lifespan of yeast | S. cerevisiae growth with nicotinamide, OD615; deaD strain in restrictive glucose medium | inhibition of the nicotinamide effect, % at 10 µM | actives 0.68% (n = 130,000);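 active = inhibition above a set limit, placed 3 SD over the median of all compounds, cut at about 26% in these data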;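 also: 0% = nicotinamide-treated wells and 100% = cells grown without nicotinamide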
#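 Material: Modified budding yeast, DeaD strain | Medium: Restrictive glucose medium | Probe or stimulus: 1.5 mM nicotinamide | Dosing: Single dose 10 µM compound, 0.25% DMSO | Times: 48 h at 30 °C | Technique: OD615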
# RAM network inh: inhibitors of the yeast RAM network; S. cerevisiae dse1pr::URA3 reporter, 5-FOA growth OD615, 2 d; analog-sensitive cbk1-as2 kinase mutant strain; inhibition, % at 50 µM; actives 1.8% (n = 190,000);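 active = inhibition above a set limit, 3 SD over mean compound inhibition, cut at about 8.4% in these data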;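 also: 0% = DMSO-only wells with no growth and 100% = 10 µM 1-NA-PP1 full growth; inhibition rescues growth on 5-FOA so higher OD means more RAM inhibition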
# Phagocytosis inh: macrophage phagocytosis inhibition. inhibition, % at 5 µM. J774A.1 macrophage IgG-bead phagocytosis, imaging. actives 0.07% (n = 110,000);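 active = inhibition above the mean of the plate negative controls plus 5 SD, cut at about 13% in these data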;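 also: phagocytic index as fraction of beads internalized from green versus red external bead signal; plate controls were DMSO negative control for no effect and cytochalasin-D positive control for full effect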
# Yeast growth inh: reduces growth of yeast BB579 in restrictive medium | S. cerevisiae BB579 growth, OD615, 48 h | inhibition, % at 10 µM | actives 0.51% (n = 140,000) | AID 804;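 active = inhibition above a set limit, 3 SD over the mean compound inhibition, cut at about 44% in these data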
#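 System: Saccharomyces cerevisiae DeaD strain BB579, replicative lifespan model yeast. Buffer or medium: restrictive glucose-based CSMM-D medium. Doses: one dose, 10 µM compound with 0.25% DMSO. Timing: 4 h preincubation and 48 h exposure at 30 °C. Detection: turbidity as optical density at 615 nm. Benchmarks: amphotericin B 10 µg/mL, positive.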
# Measles CPE: protection of cells from measles virus. Measles virus-infected cells, CPE protection, absorbance. protection (pct of control), % at 4 µM. AID 841. actives 1.5% (n = 140,000); in the data active = protection mostly above about 24%, no sharp cut-off; inactive = mostly below about 26%
# Active calls of the source: *; x = no result given; [ ] = remark or other dose. Sampled rows, rich in hits. Any-hit rate of the full collection: about 3.6%.
SMILES,Yeast life ext,RAM network inh,Phagocytosis inh,Yeast growth inh,Measles CPE
Cc1cc(NC(=O)c2cccc(F)c2)ncc1NC(=O)c1ccco1,31.1*,1.1,-0.9,-9.1,6.0
CC(=O)Nc1ncnc2c1c(-c1ccc(Cl)cc1)nn2C(C)(C)C,x,8.9*,x,x,x
Cc1cc([N+](=O)[O-])nn1CCCC(=O)Nc1cc(Oc2ccccc2)cc([N+](=O)[O-])c1,-1.1,10.2*,-7.7,-51.9,4.0
O=C(NCc1ccco1)c1cc(-c2cccs2)nc2ccccc12,0.5,3.0,x,-20.2,58.5*
CCn1c(=O)c2cc(C(=O)NCc3cccs3)sc2c2ccccc21,x,9.9*,x,x,x
O=C(COc1ccc(C(F)(F)F)cc1[N+](=O)[O-])Nc1cccc(C(F)(F)F)c1,4.4,1.8,x,-33.7,50.1*
Cc1ccc2c(CN3CCN(S(=O)(=O)/C=C/c4ccccc4)CC3)cc(=O)oc2c1,5.5,1.4,-1.0,-33.5,7.4
CCCCc1ccc(/C=C2\C(=O)ON=C2c2ccccc2)s1,-3.0,8.8*,39.3*[artifact],-43.8,19.8
O=C1CCCC/C1=N\Nc1ccc(OCc2ccccc2)cc1,3.7,1.0,-0.5,92.0*,1.1
O=C(OC1CCCCC1)c1ccc2c(c1)C1C=CCC1C(C(=O)O)N2 (stereo not given),-0.8,11.4*,-0.9,-11.3,5.6
Cc1cc(C)n(Cc2ccc(Cl)cc2Cl)c(=O)c1S(=O)(=O)c1ccccc1,-5.2,8.9*,-0.2,-90.2,2.8
Nn1cc(-c2ccccc2)nc1SCC(=O)N1CCN(S(=O)(=O)c2ccc(Cl)cc2)CC1,0.2,9.8*,1.1,-10.9,22.7*
Cc1nn(-c2ccc(F)cc2)c(Cl)c1/C=C(\CCC(=O)O)c1nc2ccccc2s1,5.8,6.2,x,-16.5,31.8*
Cc1ccc(NC(=O)c2scc3c2CCCC3)cc1,-6.3,-0.3,x,-16.4,20.4
O=C(COC(=O)Cc1cccc2ccccc12)Nc1ccccc1-c1ccccc1,-1.7,10.6*,-1.9,-24.1,18.2
CN(C)/C=C(/C(=O)c1ccc(Cl)cc1Cl)S(=O)(=O)c1ccc(Cl)cc1,69.1*,1.0,0.0,-48.9,16.3
CC(C)(C)C(=O)O/N=C1/C(=O)N(c2ccccc2)c2ccccc21,-14.5,3.3,x,67.2*,0.9
CCCOC(=O)c1cccc(NC(=O)COc2ccc([N+](=O)[O-])cc2)c1,-2.6,10.0*,-8.4,-7.8,9.0
COc1ccc(CCN(CC(=O)NC(C)(C)C)C(=O)Cn2nnc(-c3ccc(C)o3)n2)cc1OC,x,-0.1,x,x,x
Cc1nnc(SC/C=C/c2ccccc2)n(N)c1=O,x,2.7,x,x,x
COc1cccc(NC(=O)Nc2ccc(C(C)(C)C)cc2)c1,x,9.9*,x,x,x
CC(C)(C)c1ccc(C(=O)CC(=O)c2cc(Cl)ccc2O)cc1,-2.9,10.4*,-1.0,-26.5,19.8
Cc1cc(C(=O)COC(=O)c2ccc[nH]c2=O)c(C)n1-c1ccccc1,21.6,-1.3,-14.0,59.1*,6.5
CCCCNc1c2c3c(cccc3n(C)c1=O)C(=O)c1ccccc1-2,7.0,9.2*,x,-40.4,13.4
OCC[C@@H]1C[C@@H](O)[C@H](O)[C@]2(CCCCO2)O1,0.5,2.3,x,-29.5,7.2
SMILES,Yeast life ext,RAM network inh,Phagocytosis inh,Yeast growth inh,Measles CPE
CCC(C)(C)C(=O)Nc1cccc(Cl)c1C,x,2.8,x,x,x
CCOc1cc(/C=C/c2cc(C(=O)O)c3ccccc3n2)ccc1OC,-3.2,2.2,-1.5,-36.4,4.4
CC(C)(C)c1ccc(C(=O)NCC(=O)OCc2ccc([N+](=O)[O-])cc2)cc1,-4.3,4.0,-4.5,-2.2,5.8
COc1ccc(/C=C/C(=O)c2ccccc2O)cc1,-3.4,1.9,x,-14.9,5.7
CCOC(=O)N1CCN(c2cc(NCCC(=O)O)c3c4c(onc24)-c2ccccc2C3=O)CC1,20.4,9.4*,-4.3,-33.1,11.3
COc1ccc(CCNC(=O)Cn2c(=O)[nH]c3ccsc3c2=O)cc1OC,x,3.4,x,x,x
COc1ccc(C2=NO[C@@H]3[C@@H]4C[C@@H]([C@H]5C(=O)N(C)C(=O)[C@@H]45)[C@H]23)cc1,-1.0,0.8,-4.3,-27.2,12.0
COc1cccc(-c2nc(C(N)=O)c3[nH]c(=O)n(-c4cccc(Cl)c4)c3n2)c1OC,-0.8,11.1*,0.4,-32.6,7.0
CCCCCCCCCn1c2c(c(=N)c3c1CCC3)CCCC2,x,-0.9,x,x,x
COc1ccc(C(=O)NC(NC(=O)c2ccc(OC)c(OC)c2)c2ccccc2F)cc1OC,-0.6,1.5,1.9,-9.6,9.4
O=C(O)c1ccccc1C(=O)N1CCN(c2ccccc2)CC1,-0.5,1.5,0.9,-28.4,45.2*
O=c1c2sc(-c3ccccc3)cc2nc2n1CCC2,x,5.3,x,82.5*,5.1
CCc1ccc(N=CC23c4ccccc4C(c4ccccc42)C2C(=O)N(c4ccc(OC)cc4)C(=O)C23)cc1 (stereo not given),28.6*,3.5,x,-21.9,3.7
CC(=O)Nc1ccc(SCC(=O)c2cc(C)n(C)c2C)cc1,-14.7,0.6,-2.1,-10.9,46.2*
S=c1[nH]nc(-c2ccncc2)n1/N=C/c1cccc2ccccc12,0.6,5.4,-5.2,-10.1,29.3*
Cc1sc2ncnc(N/N=C/c3ccc(O)cc3)c2c1C,-2.4,-0.8,-6.5,-20.6,6.0
O=C(Nc1cccc(F)c1)c1cccnc1N1CCOCC1,-3.6,2.0,-0.4,17.9,23.7*
N/C(COc1cccc(Cl)c1)=N\NS(=O)(=O)c1ccccc1,-10.0,0.5,-0.4,-32.3,17.7
CCOc1ccc(C(=O)NC(C)(C)CC)cc1,x,1.4,x,x,x
O=C(CNC(=O)c1cccs1)N/N=C/c1c[nH]c2ccccc12,x,1.2,x,x,x
COC(=O)c1ccc(C(=O)OC)c(NC(=S)N2CCC(C)CC2)c1,8.4,1.0,-0.1,-22.4,21.3
CC(OC(=O)CCc1nc2ccccc2[nH]c1=O)c1ccccc1 (stereo not given),x,0.1,x,x,x
CCOc1c(CNc2nnnn2C)cccc1OC,x,4.1,x,x,x
Cc1cc(C(=O)COc2ccccc2C(N)=O)c(C)n1C1CC1,x,1.9,x,x,x
S=c1[nH]nc(C2CCCCC2)n1/N=C/c1cccs1,-6.5,3.2,x,-37.6,4.8
COc1ccccc1NC(=O)C(=O)NCc1ccccc1Cl,1.1,8.7*,-3.2,0.2,19.6
O=C(NCCc1ccccc1)N1c2ccccc2Sc2ccccc21,-8.9,9.8*,0.3,-35.9,2.3
COc1nnc(-c2ccccc2)s1,-3.3,-0.3,-0.8,-53.8,13.2

# Bioassay records from PubChem BioAssay.
